We go through 22 compounds from ChEMBL document CHEMBL4138173, “Molecular docking, design, synthesis and antifungal activity study of novel triazole derivatives” (2018).

≈ marks a conversion by molar mass, not a printed value.

Assay type in all cases: functional
One experiment deals with Cryptococcus neoformans. Put plainly: Antifungal activity against Cryptococcus neoformans after 72 hrs. A digest of the protocol:
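NCCLS-based broth dilution against C. neoformans. Test agents were in DMSO in growth medium, inoculated and held at 35 °C, and MIC80 was read at 72 h. MIC80 is the first well with roughly 80% less growth than the drug-free well. Each value averages three replicate tests.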

The test system of experiment [1] is Candida albicans. The experiment can be described thus: Antifungal activity against Candida albicans SC5314 after 24 hrs. To be noted: SC5314, 24 h. The method, boiled down: (§1)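 Broth dilution MIC per NCCLS recommendations. Compounds were dissolved in DMSO in growth medium, then inoculated and incubated at 35 °C, with growth read at 24 h for C. albicans. MIC80 is the first well showing about 80% growth reduction versus the drug-free well. Values are the mean of three replicate tests.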

The subject of the next experiment is Aspergillus fumigatus. Put plainly: Antifungal activity against Aspergillus fumigatus after 5 to 7 days. The method, boiled down: (§2)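 Filamentous fungi were tested by broth dilution following NCCLS recommendations. Compounds were dissolved in DMSO in growth medium, inoculated and incubated at 35 °C, with MIC80 read after 5–7 days. MIC80 is the first well with approximately 80% growth reduction relative to the drug-free well. Results are the mean of three replicates.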

A further experiment deals with Candida parapsilosis. Put plainly: Antifungal activity against Candida parapsilosis after 5 to 7 days. To be noted: Lodderomyces parapsilosis.
In the next experiment the test system is Nakaseomyces glabratus. The experiment can be described thus: Antifungal activity against Candida glabrata after 5 to 7 days.
In experiment [2] the test system is Candida albicans. The experiment can be described thus: Antifungal activity against Candida albicans SCY0109 after 24 hrs. Conditions: SCY0109, 24 h. The method, boiled down: as §1
The subject of another experiment is Candida tropicalis. Put plainly: Antifungal activity against Candida tropicalis after 24 hrs. The method, boiled down:
(§3)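 MIC measured by broth dilution per NCCLS recommendations. Compounds were dissolved in DMSO in growth medium, inoculated and incubated at 35 °C. MIC80 is the first well with approximately 80% lower growth than the drug-free well. Values are the mean of three replicate tests.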

The test system of a further experiment is Trichophyton rubrum. Put plainly: Antifungal activity against Trichophyton rubrum after 5 to 7 days. A digest of the protocol: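 Broth dilution per NCCLS recommendations against an ATCC strain; compounds dissolved in DMSO in growth medium; incubated at 35 °C. MIC80 is the first well with about 80% growth reduction versus the drug-free well, read at 5–7 days for filamentous fungi. Values are the mean of three replicate tests.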

The next experiment relates to Nannizzia gypsea. The experiment can be described thus: Antifungal activity against Microsporum gypseum after 5 to 7 days. The method, boiled down: as §2
The next experiment relates to Pichia kudriavzevii. The experiment can be described thus: Antifungal activity against Candida krusei after 5 to 7 days. A digest of the protocol:
as §3

Turning to `CCN[C@H](C)[C@](O)(Cn1cncn1)c1ccc(F)cc1F`, the MIC80 stood at 0.5 µg/mL (≈ 1.69 µM) against Cryptococcus neoformans, 0.5 µg/mL (≈ 1.69 µM) against Candida albicans [1] and 32 µg/mL (≈ 108 µM) with Aspergillus fumigatus.

`C[C@@H](c1ncncc1F)[C@](O)(Cn1cncn1)c1ccc(F)cc1F` [VORICONAZOLE]: the MIC80 with Candida parapsilosis came to 0.0312 µg/mL (≈ 0.0895 µM); in the experiment with Cryptococcus neoformans it was 0.0312 µg/mL (≈ 0.0895 µM); with Nakaseomyces glabratus, 0.0312 µg/mL (≈ 0.0895 µM); in the experiment with Candida albicans [2], 0.0156 µg/mL (≈ 0.0447 µM); in the experiment with Candida tropicalis it was 0.25 µg/mL (≈ 0.716 µM); against Candida albicans [1], 0.0312 µg/mL (≈ 0.0895 µM). For the same compound, the MIC80 against Trichophyton rubrum was determined as 0.125 µg/mL (≈ 0.358 µM); in the experiment with Nannizzia gypsea it was 0.25 µg/mL (≈ 0.716 µM); in the experiment on Pichia kudriavzevii it was 0.25 µg/mL (≈ 0.716 µM); in the experiment on Aspergillus fumigatus, 0.25 µg/mL (≈ 0.716 µM).

Regarding `C[C@@H](n1cc(-c2cccc(N)c2)nn1)[C@](O)(Cn1cncn1)c1ccc(F)cc1F`, the MIC80 was 1 µg/mL (≈ 2.43 µM) against Cryptococcus neoformans, 0.5 µg/mL (≈ 1.22 µM) against Candida albicans [1] and more than 64 µg/mL against Aspergillus fumigatus.

As for `CCN1CCN([C@H](C)[C@](O)(Cn2cncn2)c2ccc(F)cc2F)CC1`, the figures for the MIC80 against Cryptococcus neoformans, in the experiment on Candida albicans [1] and against Aspergillus fumigatus were 2 µg/mL (≈ 5.47 µM), 2 µg/mL (≈ 5.47 µM) and 64 µg/mL (≈ 175 µM), respectively.

Turning to `C[C@@H](NCC1CC1)[C@](O)(Cn1cncn1)c1ccc(F)cc1F`, the MIC80 against Cryptococcus neoformans was 0.125 µg/mL (≈ 0.388 µM); in the experiment with Candida albicans [1], 0.125 µg/mL (≈ 0.388 µM); against Aspergillus fumigatus, 8 µg/mL (≈ 24.8 µM).

Take `CCCCCN[C@H](C)[C@](O)(Cn1cncn1)c1ccc(F)cc1F`: the MIC80 was found to be 0.125 µg/mL (≈ 0.369 µM) with Cryptococcus neoformans, 0.125 µg/mL (≈ 0.369 µM) against Candida albicans [1] and 4 µg/mL (≈ 11.8 µM) in the experiment on Aspergillus fumigatus.

Take `C[C@@H](n1cc(-c2cccc(Cl)c2)nn1)[C@](O)(Cn1cncn1)c1ccc(F)cc1F`: the MIC80 was 0.0625 µg/mL (≈ 0.145 µM) against Cryptococcus neoformans, 0.0625 µg/mL (≈ 0.145 µM) against Candida albicans [1] and more than 64 µg/mL against Aspergillus fumigatus.

Consider `CCCCN[C@H](C)[C@](O)(Cn1cncn1)c1ccc(F)cc1F`, for which the MIC80 was determined as 0.125 µg/mL (≈ 0.385 µM) against Cryptococcus neoformans, 0.125 µg/mL (≈ 0.385 µM) with Candida albicans [1] and 8 µg/mL (≈ 24.7 µM) in the experiment on Aspergillus fumigatus.

Consider `C[C@@H](n1cc(-c2ccccc2Cl)nn1)[C@](O)(Cn1cncn1)c1ccc(F)cc1F`, for which the MIC80 in the experiment on Cryptococcus neoformans is 0.0156 µg/mL (≈ 0.0362 µM); against Candida albicans [1], 0.0156 µg/mL (≈ 0.0362 µM); against Aspergillus fumigatus, 16 µg/mL (≈ 37.1 µM).

Take `C[C@@H](n1cc(-c2ccc(Br)cc2)nn1)[C@](O)(Cn1cncn1)c1ccc(F)cc1F`: the MIC80 in the experiment with Cryptococcus neoformans was 0.25 µg/mL (≈ 0.526 µM); against Candida albicans [1], 0.25 µg/mL (≈ 0.526 µM); with Aspergillus fumigatus it was more than 64 µg/mL.

For the compound `Cc1ccc(-c2cn([C@H](C)[C@](O)(Cn3cncn3)c3ccc(F)cc3F)nn2)cc1`, the MIC80 is 0.0625 µg/mL (≈ 0.152 µM) in the experiment on Cryptococcus neoformans, 0.125 µg/mL (≈ 0.305 µM) against Candida albicans [1] and more than 64 µg/mL against Aspergillus fumigatus.

`C[C@@H](N(C)C1CC1)[C@](O)(Cn1cncn1)c1ccc(F)cc1F`: the MIC80 was determined as 0.125 µg/mL (≈ 0.388 µM) in the experiment with Cryptococcus neoformans, 0.125 µg/mL (≈ 0.388 µM) in the experiment on Candida albicans [1] and 8 µg/mL (≈ 24.8 µM) in the experiment on Aspergillus fumigatus.

As to `C[C@@H](n1cc(-c2cccc(Br)c2)nn1)[C@](O)(Cn1cncn1)c1ccc(F)cc1F`, the MIC80 against Cryptococcus neoformans was 1 µg/mL (≈ 2.1 µM); with Candida albicans [1] it was 0.5 µg/mL (≈ 1.05 µM); against Aspergillus fumigatus, more than 64 µg/mL.

With `C[C@@H](n1cc(-c2cccnc2)nn1)[C@](O)(Cn1cncn1)c1ccc(F)cc1F`, the MIC80 is 1 µg/mL (≈ 2.52 µM) against Cryptococcus neoformans, 0.5 µg/mL (≈ 1.26 µM) in the experiment with Candida albicans [1] and more than 64 µg/mL against Aspergillus fumigatus.

For the compound `C[C@@H](NCc1ccc(Br)cc1)[C@](O)(Cn1cncn1)c1ccc(F)cc1F`, the MIC80 was 0.125 µg/mL (≈ 0.286 µM) against Cryptococcus neoformans, 0.0156 µg/mL (≈ 0.0357 µM) with Candida albicans [1] and 0.5 µg/mL (≈ 1.14 µM) with Aspergillus fumigatus.

In the case of `CCCN[C@H](C)[C@](O)(Cn1cncn1)c1ccc(F)cc1F`, the values for the MIC80 in the experiment with Cryptococcus neoformans, against Candida albicans [1] and in the experiment with Aspergillus fumigatus were 0.0625 µg/mL (≈ 0.201 µM), 0.125 µg/mL (≈ 0.403 µM) and 8 µg/mL (≈ 25.8 µM), respectively.

As for `C[C@@H](n1cc(-c2cccs2)nn1)[C@](O)(Cn1cncn1)c1ccc(F)cc1F`, the MIC80 was 0.0625 µg/mL (≈ 0.155 µM) with Cryptococcus neoformans, 0.0625 µg/mL (≈ 0.155 µM) with Candida albicans [1] and 16 µg/mL (≈ 39.8 µM) against Aspergillus fumigatus.

Take `C[C@@H](n1cc(-c2ccccc2F)nn1)[C@](O)(Cn1cncn1)c1ccc(F)cc1F`: the MIC80 in the experiment on Cryptococcus neoformans was found to be 0.125 µg/mL (≈ 0.302 µM); against Candida albicans [1], 0.125 µg/mL (≈ 0.302 µM); with Aspergillus fumigatus, 32 µg/mL (≈ 77.2 µM).

As for `C[C@@H](NCc1ccccc1)[C@](O)(Cn1cncn1)c1ccc(F)cc1F`, the MIC80 against Cryptococcus neoformans worked out at 0.125 µg/mL (≈ 0.349 µM); against Candida albicans [1], 0.0312 µg/mL (≈ 0.0872 µM); against Aspergillus fumigatus, 1 µg/mL (≈ 2.79 µM).

Regarding `C[C@@H](N(Cc1ccccc1)C1CC1)[C@](O)(Cn1cncn1)c1ccc(F)cc1F`, the MIC80 in the experiment with Cryptococcus neoformans, in the experiment with Candida albicans [1] and against Aspergillus fumigatus was 8 µg/mL (≈ 20.1 µM) throughout.

Take `COc1ccc(-c2cn([C@H](C)[C@](O)(Cn3cncn3)c3ccc(F)cc3F)nn2)cc1`: the results for the MIC80 in the experiment with Cryptococcus neoformans, with Candida albicans [1] and in the experiment with Aspergillus fumigatus were 0.0625 µg/mL (≈ 0.147 µM), 0.125 µg/mL (≈ 0.293 µM) and more than 64 µg/mL, respectively.

With `C[C@@H](NC1CC1)[C@](O)(Cn1cncn1)c1ccc(F)cc1F`, the MIC80 in the experiment on Candida parapsilosis was 0.25 µg/mL (≈ 0.811 µM); in the experiment with Cryptococcus neoformans, 0.0156 µg/mL (≈ 0.0506 µM); in the experiment with Nakaseomyces glabratus it was 0.0156 µg/mL (≈ 0.0506 µM); in the experiment on Candida albicans [2] it was 0.0078 µg/mL (≈ 0.0253 µM); in the experiment on Candida tropicalis, 0.5 µg/mL (≈ 1.62 µM); in the experiment on Candida albicans [1] it was 0.0156 µg/mL (≈ 0.0506 µM). For the same compound, the MIC80 in the experiment on Trichophyton rubrum amounted to 0.0625 µg/mL (≈ 0.203 µM); against Nannizzia gypsea, 0.125 µg/mL (≈ 0.405 µM); in the experiment with Pichia kudriavzevii, 0.5 µg/mL (≈ 1.62 µM); with Aspergillus fumigatus it was 1 µg/mL (≈ 3.24 µM).

As usually defined, the MIC80 is an inhibitory concentration at the 80% level, which refers to growth in some studies and to a panel of isolates in others. A higher MIC80 goes with lower susceptibility.
